Here are results for 1 compound from ChEMBL document CHEMBL3994616, “Rational design, synthesis, and evaluation of novel 2,4-Chloro- and Hydroxy-Substituted diphenyl Benzofuro[3,2-b]Pyridines: Non-intercalative catalytic topoisomerase I and II dual inhibitor” (Eur J Med Chem, 2017).

Broadly, the IC50 is the concentration that gives 50% inhibition. For orientation: inhibition means the drop in the measured response relative to a control, in per cent.

Assay [1] deals with HCT-15. Put plainly: Induction of DNA damage in human HCT15 cells assessed as comet tail formation at 10 uM after 24 hrs using SYBRGreen stain by electrophoresis based fluorescence microscopic method (reference value: 3 +/- 1.1%). It is filed as functional.
Assay [2] relates to HCT-15. Put plainly: Antiproliferative activity against human HCT15 cells after 72 hrs by CCK8 assay. It counts as functional, cell-based. The conditions noted are these: HCT-15, 72 h. An outline of the steps: (§1)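 Cells seeded at 2-4 x 10⁴ per well, cultured overnight in medium with 10% FBS at 37 °C, 5% CO₂, then serum-starved 4 h. Graded compound concentrations added for 72 h, CCK-8 added for a further 4 h, absorbance read at 450 nm. IC50 from a four-parameter logistic fit. Results come from three experiments, each in triplicate.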

For assay [3], the system named is HCT-15. Put plainly: Induction of DNA damage in human HCT15 cells assessed as comet tail formation at 30 uM after 24 hrs using SYBRGreen stain by electrophoresis based fluorescence microscopic method (reference value: 3 +/- 1.1%). It is filed as functional.
In assay [4] the target is T1, Topoisomerase I/II (Homo sapiens) (UniProt P11387+P11388). Put plainly: Inhibition of topoisomerase-1/topoisomerase-2 in human HCT15 cell nuclear extract at 25 uM preincubated for 24 hrs followed by supercoiled pBR322 DNA addition measured after 20 mins by ethidium bromide staining based agarose gel electrophoresis method relative to control. It is filed as protein assay. A digest of the protocol:
(§2)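 HCT15 cells treated 24 h at 25, 50 or 100 µM, then nuclear fractions prepared. Nuclear extract incubated with 100 ng pBR322 at 37 °C to read relaxation by endogenous topo I/II. Products run on 1.0% agarose at 50 V for 50 min in TAE, EtBr-stained, UV-visualized. Inhibition percent averaged over three experiments.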

The target of assay [5] is T1, Topoisomerase I/II (Homo sapiens). Put plainly: Inhibition of topoisomerase-1/topoisomerase-2 in human HCT15 cell nuclear extract at 50 uM preincubated for 24 hrs followed by supercoiled pBR322 DNA addition measured after 20 mins by ethidium bromide staining based agarose gel electrophoresis method relative to control. It is filed as protein assay. An outline of the steps:
as §2

A further assay concerns T47D. In words: Antiproliferative activity against human T47D cells after 72 hrs by CCK8 assay. It is filed as functional, cell-based. An outline of the steps:
as §1
(In general: Tetrazolium dyes change colour on reduction, which living cells bring about.)

A further assay has as its system HeLa. Put plainly: Antiproliferative activity against human HeLa cells after 72 hrs by CCK8 assay. It counts as functional, cell-based.
The subject of assay [6] is HCT-15. In words: Induction of DNA damage in human HCT15 cells assessed as increase in gammaH2AX level at 30 uM after 24 hrs by Western blot method. It is filed as functional, cell-based. An outline of the steps: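 HCT15 cells exposed to 30 µM for 24 h, then lysed. 60 µg protein per sample run on 12% SDS-PAGE, and γ-H2AX detected by western blot.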
Background: A western blot detects proteins with antibodies after separation by electrophoresis.

The target in assay [7] is DNA topoisomerase 2-alpha (Homo sapiens) (UniProt P11388). Put plainly: Poison activity at human recombinant topoisomerase 2 in human HCT15 cells assessed as […] at 50 uM after 2 hrs by Western blot method. It is filed as cell-based.
Sequence of DNA topoisomerase 2-alpha (Homo sapiens) (P11388 whole entry): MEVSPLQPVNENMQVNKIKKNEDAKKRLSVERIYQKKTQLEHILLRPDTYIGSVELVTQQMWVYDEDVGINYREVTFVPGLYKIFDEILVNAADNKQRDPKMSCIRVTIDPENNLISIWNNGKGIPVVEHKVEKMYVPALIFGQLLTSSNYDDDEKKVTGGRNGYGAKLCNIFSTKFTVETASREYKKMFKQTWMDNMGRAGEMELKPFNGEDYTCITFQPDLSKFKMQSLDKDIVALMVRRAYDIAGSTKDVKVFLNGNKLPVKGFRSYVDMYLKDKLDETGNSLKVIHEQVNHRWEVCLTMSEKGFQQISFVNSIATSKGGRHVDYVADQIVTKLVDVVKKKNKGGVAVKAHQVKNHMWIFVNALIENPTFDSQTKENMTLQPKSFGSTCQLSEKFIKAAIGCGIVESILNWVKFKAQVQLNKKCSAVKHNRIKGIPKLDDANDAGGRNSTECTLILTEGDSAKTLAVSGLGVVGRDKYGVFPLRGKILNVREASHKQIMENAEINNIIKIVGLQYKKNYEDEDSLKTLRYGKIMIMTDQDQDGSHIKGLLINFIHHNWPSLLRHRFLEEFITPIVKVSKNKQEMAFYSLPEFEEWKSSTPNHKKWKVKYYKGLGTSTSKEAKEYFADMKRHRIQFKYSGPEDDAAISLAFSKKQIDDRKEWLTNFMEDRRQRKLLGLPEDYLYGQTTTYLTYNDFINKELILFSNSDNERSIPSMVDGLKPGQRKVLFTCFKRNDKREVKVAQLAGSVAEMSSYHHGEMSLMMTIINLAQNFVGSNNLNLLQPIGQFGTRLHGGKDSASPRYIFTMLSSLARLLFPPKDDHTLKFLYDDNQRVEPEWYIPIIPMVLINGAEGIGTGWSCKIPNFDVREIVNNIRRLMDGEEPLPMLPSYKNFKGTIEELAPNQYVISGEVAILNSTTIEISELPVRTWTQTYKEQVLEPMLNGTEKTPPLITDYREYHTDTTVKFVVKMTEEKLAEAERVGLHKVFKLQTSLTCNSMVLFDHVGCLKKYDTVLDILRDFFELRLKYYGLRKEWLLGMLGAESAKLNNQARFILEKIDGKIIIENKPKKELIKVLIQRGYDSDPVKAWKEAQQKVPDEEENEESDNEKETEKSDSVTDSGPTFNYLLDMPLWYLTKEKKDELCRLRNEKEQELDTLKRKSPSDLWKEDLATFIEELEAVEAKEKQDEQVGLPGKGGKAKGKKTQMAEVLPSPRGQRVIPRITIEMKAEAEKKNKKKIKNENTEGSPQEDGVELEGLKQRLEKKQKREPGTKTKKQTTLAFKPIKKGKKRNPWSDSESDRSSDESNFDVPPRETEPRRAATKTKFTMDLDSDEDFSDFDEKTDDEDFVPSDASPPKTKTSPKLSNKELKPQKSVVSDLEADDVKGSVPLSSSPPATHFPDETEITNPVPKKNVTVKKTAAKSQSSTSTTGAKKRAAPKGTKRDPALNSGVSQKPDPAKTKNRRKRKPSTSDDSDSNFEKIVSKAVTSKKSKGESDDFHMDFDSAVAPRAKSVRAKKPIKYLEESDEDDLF
Assay [8] shares this target. The conditions noted are these: 250 uM.

Active and inactive are the calls of the source. The calls are words filed in the database; no cut-off is given here.

T1 sequence (P11387 whole entry, looked up): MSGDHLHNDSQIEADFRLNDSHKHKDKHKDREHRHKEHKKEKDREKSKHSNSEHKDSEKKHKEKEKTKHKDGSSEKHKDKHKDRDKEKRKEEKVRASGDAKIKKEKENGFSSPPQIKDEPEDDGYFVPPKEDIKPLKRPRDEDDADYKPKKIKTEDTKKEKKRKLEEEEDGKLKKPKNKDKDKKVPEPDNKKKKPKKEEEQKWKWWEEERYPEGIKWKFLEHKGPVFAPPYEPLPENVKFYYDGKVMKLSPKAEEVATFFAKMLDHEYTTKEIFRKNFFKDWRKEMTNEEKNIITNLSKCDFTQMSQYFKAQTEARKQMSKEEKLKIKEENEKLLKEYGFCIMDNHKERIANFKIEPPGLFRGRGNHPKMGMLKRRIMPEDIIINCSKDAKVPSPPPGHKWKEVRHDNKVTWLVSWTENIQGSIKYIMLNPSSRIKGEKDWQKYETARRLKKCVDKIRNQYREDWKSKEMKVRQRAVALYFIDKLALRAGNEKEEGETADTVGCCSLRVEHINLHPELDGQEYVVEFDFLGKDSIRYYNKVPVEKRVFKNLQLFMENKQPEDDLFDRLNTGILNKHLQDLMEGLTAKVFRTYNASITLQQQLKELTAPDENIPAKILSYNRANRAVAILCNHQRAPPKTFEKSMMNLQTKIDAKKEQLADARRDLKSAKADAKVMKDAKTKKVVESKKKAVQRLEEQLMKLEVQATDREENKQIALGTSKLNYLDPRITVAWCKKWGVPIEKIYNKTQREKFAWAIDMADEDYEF
T1 sequence (P11388 whole entry, looked up): as the sequence (P11388 whole entry) above

With `COc1cc([C@@H]2c3cc4c(cc3[C@@H](O[C@@H]3O[C@@H]5CO[C@@H](C)O[C@H]5[C@H](O)[C@H]3O)[C@H]3COC(=O)[C@H]23)OCO4)cc(OC)c1O` [ETOPOSIDE], the Activity with HCT-15 [1] is reported as 46.3%; in the assay on HCT-15 [3], 65.5%. The IC50 worked out at 5.4 µM with HCT-15 [2], 7 µM in the assay on T47D and 9.1 µM in the assay on HeLa. Besides, the inhibition in assay [4] was determined as 36.1%; in [5] it was 60.9%. Also, the outcome (with HCT-15 [6]; in assay [7]) was Active. Also, the inhibition entry in [8] was “Active”.
